According to ChEMBL document CHEMBL1150763, “Discovery of imidazo[1,5-c]imidazol-3-ones: weakly basic, orally active factor Xa inhibitors” (J Med Chem, 2008):
One block for each compound: values may come before it.

What was measured:
Coagulation factor X = Coagulation factor X (Homo sapiens, UniProt P00742); assay: Inhibition of human factor 10a
Plasma [1] = assay: Anticoagulant potency in human plasma assessed as concentration required to double the time to clot formation by PT assay; format: functional
In short: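 Human normal plasma mixed with compound dilutions in DMSO (1.5 µL into 48.5 µL), preincubated 4 min at 37 °C, clotting started with thromboplastin and timed on an automatic coagulometer. Prolongation relative to DMSO; concentration doubling clotting time derived by least-squares regression; mean of duplicates.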

[2] = Basicity, pKa by titration method; format: physicochemical
Plasma [3] = assay: Anticoagulant potency in mouse plasma assessed as concentration required to double the time to clot formation by PT assay; format: functional
Plasma [4] = assay: Anticoagulant activity in mouse plasma assessed as ratio of prothrombin time in drug to untreated control at 30 mg/kg, po; format: functional
In short: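 Male ICR mice (30-35 g), fasted >12 h, dosed orally at 30 mg/kg as suspension in 0.5% methylcellulose; vehicle controls. Citrated aortic blood drawn 1 h post-dose under pentobarbital anaesthesia, spun 1000g 10 min to platelet-poor plasma. PT on 50 µL plasma preincubated 4 min at 37 °C, started with thromboplastin; clotting time expressed relative to control group (n = 3).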

CYP3A4 = CYP3A4 (Homo sapiens, UniProt P08684); assay: Inhibition of CYP3A4 expressed in human B-lymphoblastoid cells at 10 uM; format: ADME, cell-based
CYP3A4, sequence (P08684 whole entry): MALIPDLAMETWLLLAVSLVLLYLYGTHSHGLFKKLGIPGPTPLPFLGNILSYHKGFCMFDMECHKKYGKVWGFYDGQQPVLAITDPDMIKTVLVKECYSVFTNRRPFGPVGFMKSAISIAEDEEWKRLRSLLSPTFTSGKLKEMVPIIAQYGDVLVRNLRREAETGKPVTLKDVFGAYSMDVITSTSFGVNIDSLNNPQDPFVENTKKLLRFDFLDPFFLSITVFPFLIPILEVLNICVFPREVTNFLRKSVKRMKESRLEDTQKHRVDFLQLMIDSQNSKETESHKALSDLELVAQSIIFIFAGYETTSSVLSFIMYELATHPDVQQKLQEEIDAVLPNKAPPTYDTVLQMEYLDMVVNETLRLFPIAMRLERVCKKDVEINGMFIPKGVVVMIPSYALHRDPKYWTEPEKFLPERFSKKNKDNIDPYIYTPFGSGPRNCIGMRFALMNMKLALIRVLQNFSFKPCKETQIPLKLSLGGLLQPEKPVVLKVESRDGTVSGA
In short: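 Recombinant CYP3A4 (10 nM, from CYP3A4-expressing human B-lymphoblastoid cells) incubated with 100 µM testosterone and 10 µM test compound for 30 min at 37 °C; 6β-hydroxytestosterone formation quantified by HPLC-UV.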

physchem = conditions: buffer, pH 7.4
Prothrombin = Prothrombin (Homo sapiens, UniProt P00734); assay: Inhibition of thrombin
[5] = Inhibition of trypsin
Plasminogen = Plasminogen (Homo sapiens, UniProt P00747); assay: Inhibition of plasmin
Plasminogen, sequence (P00747 97-580 limits assumed): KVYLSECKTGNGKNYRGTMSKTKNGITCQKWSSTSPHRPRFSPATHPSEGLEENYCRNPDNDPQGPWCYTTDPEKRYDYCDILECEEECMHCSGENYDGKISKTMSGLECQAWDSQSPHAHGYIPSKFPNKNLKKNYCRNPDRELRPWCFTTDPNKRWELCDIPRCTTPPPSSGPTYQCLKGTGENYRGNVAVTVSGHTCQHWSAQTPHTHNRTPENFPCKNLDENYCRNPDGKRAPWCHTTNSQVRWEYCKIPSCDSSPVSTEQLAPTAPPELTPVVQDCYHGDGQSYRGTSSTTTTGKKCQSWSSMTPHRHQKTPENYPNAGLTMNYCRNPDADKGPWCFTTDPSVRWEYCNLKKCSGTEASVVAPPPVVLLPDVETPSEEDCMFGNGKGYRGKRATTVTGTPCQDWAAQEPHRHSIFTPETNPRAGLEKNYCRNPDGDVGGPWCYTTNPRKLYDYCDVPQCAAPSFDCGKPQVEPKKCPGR
Plasminogen, sequence (P00747 581-810 limits assumed): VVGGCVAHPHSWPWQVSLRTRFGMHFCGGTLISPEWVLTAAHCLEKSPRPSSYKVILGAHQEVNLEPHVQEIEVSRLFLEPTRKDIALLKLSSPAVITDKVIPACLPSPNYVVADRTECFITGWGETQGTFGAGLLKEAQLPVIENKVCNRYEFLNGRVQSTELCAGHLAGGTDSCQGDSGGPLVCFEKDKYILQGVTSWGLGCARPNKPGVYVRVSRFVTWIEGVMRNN

[6] = biological target: Tissue-type plasminogen activator (Homo sapiens, UniProt P00750); assay: Inhibition of tPA
Tissue-type plasminogen activator, sequence (P00750 whole entry): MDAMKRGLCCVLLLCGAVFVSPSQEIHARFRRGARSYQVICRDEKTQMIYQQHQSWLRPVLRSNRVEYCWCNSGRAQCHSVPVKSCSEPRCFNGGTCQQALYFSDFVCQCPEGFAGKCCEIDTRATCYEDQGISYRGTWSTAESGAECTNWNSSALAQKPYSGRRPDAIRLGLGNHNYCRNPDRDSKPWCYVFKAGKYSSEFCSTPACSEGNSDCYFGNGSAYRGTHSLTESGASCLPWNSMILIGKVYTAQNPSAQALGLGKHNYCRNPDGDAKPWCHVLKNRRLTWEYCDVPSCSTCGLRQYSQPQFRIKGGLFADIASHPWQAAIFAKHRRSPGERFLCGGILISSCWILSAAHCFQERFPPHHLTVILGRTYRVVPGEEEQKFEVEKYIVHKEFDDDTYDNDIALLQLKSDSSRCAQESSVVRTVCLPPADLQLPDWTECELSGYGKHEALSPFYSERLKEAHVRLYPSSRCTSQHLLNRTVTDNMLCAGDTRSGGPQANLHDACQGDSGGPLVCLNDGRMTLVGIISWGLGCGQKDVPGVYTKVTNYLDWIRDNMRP

[7] = Cmin in Sprague-Dawley rat in fed state at 0.3 mg, iv after 5 mins; format: ADME, organism-based; conditions: in vivo, read-out: Cmin
In short: (§1)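 Male SD rats (8 weeks old) or cynomolgus monkeys, n = 3, given 0.3 mg/kg intravenously in DMA/PEG400. Blood sampled at 5, 10, 15, 30 min and 1, 2, 4, 8, 24 h (rat tail vein, monkey femoral vein); acetonitrile-deproteinized plasma diluted in pH 3.0 ammonium formate and quantified by LC/MS/MS.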

[8] = AUC (0 to 24 hrs) in Sprague-Dawley rat in fed state at 0.3 mg, iv; format: ADME, organism-based; parameters: time < 24 hr, dose 0.3 mg, route intravenous; conditions: plasma
In short: (§2)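 Male SD (IGS) rats, 8 weeks old, n = 3, fasted or fed; dosed iv at 0.3 mg/kg in DMA/PEG400 or orally at 3 mg/kg as 0.5% methylcellulose suspension. Tail-vein blood drawn 5 min–24 h (iv) or 15 min–24 h (po). Plasma deproteinized with acetonitrile, diluted in 0.01 mol/L HCO₂NH₄ pH 3.0, and quantified by LC/MS/MS in positive ion mode.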

[9] = Mean residence time in Sprague-Dawley rat in fed state at 0.3 mg, iv; format: ADME, organism-based; conditions: in vivo; in short: as §1
[10] = Volume of distribution in steady state in Sprague-Dawley rat in fed state at 0.3 mg, iv; format: ADME, organism-based; conditions: in vivo, read-out: Vdss; in short: as §1
[11] = Total clearance in Sprague-Dawley rat in fed state at 0.3 mg, iv; format: ADME, organism-based; conditions: in vivo; in short: as §1
[12] = Cmin in cynomolgus monkey in fed state at 0.3 mg, iv after 5 mins; format: ADME, organism-based, Macaca fascicularis; conditions: in vivo, read-out: Cmin; in short: as §1
[13] = AUC (0 to 24 hrs) in cynomolgus monkey in fed state at 0.3 mg, iv; format: ADME, organism-based, Macaca fascicularis; parameters: dose 0.3 mg, time < 24 hr, route intravenous; conditions: plasma
In short: (§3)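 Male cynomolgus monkeys, n = 3, fasted or fed; single dose iv 0.3 mg/kg (DMA/PEG400) or po 3 mg/kg (0.5% methylcellulose suspension). Femoral-vein blood sampled 5 min–24 h after iv, 15 min–24 h after oral. Plasma deproteinized with acetonitrile, supernatant diluted in 0.01 mol/L HCO₂NH₄ pH 3.0, drug measured by LC/MS/MS.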

[14] = Mean residence time in cynomolgus monkey in fed state at 0.3 mg, iv; format: ADME, organism-based, Macaca fascicularis; conditions: in vivo; in short: as §1
[15] = Volume of distribution in steady state in cynomolgus monkey in fed state at 0.3 mg, iv; format: ADME, organism-based, Macaca fascicularis; conditions: in vivo, read-out: Vdss; in short: as §1
[16] = Total clearance in cynomolgus monkey in fed state at 0.3 mg, iv; format: ADME, organism-based, Macaca fascicularis; conditions: in vivo; in short: as §1
[17] = Cmax in Sprague-Dawley rat in fed state at 3 mg/kg, po; format: ADME, organism-based; parameters: dose 3 mg/kg, route oral; conditions: in vivo
In short: (§4)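 Male animals (SD rats 8 weeks old or cynomolgus monkeys, n = 3), fasted or fed, given 3 mg/kg orally as 0.5% methylcellulose suspension. Blood at 15, 30 min and 1, 2, 4, 8, 24 h (rat tail vein, monkey femoral vein); plasma deproteinized with acetonitrile, diluted in pH 3.0 ammonium formate, analysed by LC/MS/MS in positive ion mode.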

[18] = Tmax in Sprague-Dawley rat in fed state at 3 mg/kg, po; format: ADME, organism-based; parameters: dose 3 mg/kg, route oral; conditions: in vivo; in short: as §4
[19] = AUC (0 to 24 hrs) in Sprague-Dawley rat in fed state at 3 mg/kg, po; format: ADME, organism-based; parameters: time < 24 hr, dose 3 mg/kg, route oral; conditions: plasma; in short: as §2
[20] = Mean residence time in Sprague-Dawley rat in fed state at 3 mg/kg, po; format: ADME, organism-based; parameters: dose 3 mg/kg, route oral; conditions: in vivo; in short: as §4
[21] = Bioavailability in Sprague-Dawley rat in fed state at 3 mg/kg, po; format: ADME, organism-based; conditions: in vivo
In short: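 Male SD (IGS) rats, 8 weeks old, n = 3, fed or fasted. Dosed iv at 0.3 mg/kg in DMA/PEG400 and po at 3 mg/kg as a 0.5% methylcellulose suspension. Tail-vein blood taken at 15, 30 min and 1, 2, 4, 8, 24 h after oral dosing (iv adds 5 and 10 min). Plasma deproteinized with acetonitrile and assayed by LC/MS/MS.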

[22] = Cmax in cynomolgus monkey in fed state at 3 mg/kg, po; format: ADME, organism-based, Macaca fascicularis; parameters: dose 3 mg/kg, route oral; conditions: in vivo; in short: as §4
[23] = Tmax in cynomolgus monkey in fed state at 3 mg/kg, po; format: ADME, organism-based, Macaca fascicularis; parameters: dose 3 mg/kg, route oral; conditions: in vivo; in short: as §4
[24] = AUC (0 to 24 hrs) in cynomolgus monkey in fed state at 3 mg/kg, po; format: ADME, organism-based, Macaca fascicularis; parameters: time < 24 hr, dose 3 mg/kg, route oral; conditions: plasma; in short: as §3
[25] = Mean residence time in cynomolgus monkey in fed state at 3 mg/kg, po; format: ADME, organism-based, Macaca fascicularis; parameters: dose 3 mg/kg, route oral; conditions: in vivo; in short: as §4
[26] = Bioavailability in cynomolgus monkey in fed state at 3 mg/kg, po; format: ADME, organism-based, Macaca fascicularis; conditions: in vivo
In short: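 Male cynomolgus monkeys, fed, given 3 mg/kg orally as 0.5% methylcellulose suspension and 0.3 mg/kg iv in DMA/PEG400 (n = 3); femoral vein plasma sampled to 24 h, deproteinized with acetonitrile and quantified by LC/MS/MS.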

[27] = Cmax in Sprague-Dawley rat in fasted state at 3 mg/kg, po; format: ADME, organism-based; parameters: dose 3 mg/kg, route oral; conditions: in vivo; in short: as §4
[28] = Tmax in Sprague-Dawley rat in fasted state at 3 mg/kg, po; format: ADME, organism-based; parameters: dose 3 mg/kg, route oral; conditions: in vivo; in short: as §4
[29] = Mean residence time in Sprague-Dawley rat in fasted state at 3 mg/kg, po; format: ADME, organism-based; parameters: dose 3 mg/kg, route oral; conditions: in vivo; in short: as §4
[30] = AUC (0 to 24 hrs) in Sprague-Dawley rat in fasted state at 3 mg/kg, po; format: ADME, organism-based; parameters: time < 24 hr, dose 3 mg/kg, route oral; conditions: plasma; in short: as §2
[31] = Cmax in cynomolgus monkey in fasted state at 3 mg/kg, po; format: ADME, organism-based, Macaca fascicularis; parameters: dose 3 mg/kg, route oral; conditions: in vivo; in short: as §4
[32] = Tmax in cynomolgus monkey in fasted state at 3 mg/kg, po; format: ADME, organism-based, Macaca fascicularis; parameters: dose 3 mg/kg, route oral; conditions: in vivo; in short: as §4
[33] = Mean residence time in cynomolgus monkey in fasted state at 3 mg/kg, po; format: ADME, organism-based, Macaca fascicularis; parameters: dose 3 mg/kg, route oral; conditions: in vivo; in short: as §4
[34] = AUC (0 to 24 hrs) in cynomolgus monkey in fasted state at 3 mg/kg, po; format: ADME, organism-based, Macaca fascicularis; parameters: time < 24 hr, dose 3 mg/kg, route oral; conditions: plasma; in short: as §3
Rattus norvegicus [35] = assay: Effect on bleeding time in Sprague-Dawley rat at 30 mg/kg, po; format: functional
In short: (§5)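 Male Sprague-Dawley rats (7 weeks old) dosed orally 30 min beforehand, then anaesthetized with pentobarbital; tail transected 2-3 mm from tip, blood blotted every 30 s until bleeding stopped or 30 min elapsed; mean ± SEM, n = 6.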

Rattus norvegicus [36] = assay: Effect on bleeding time in Sprague-Dawley rat at 100 mg/kg, po; format: functional; in short: as §5
Rattus norvegicus [37] = assay: Effect on bleeding time in Sprague-Dawley rat at 0.3 mg/kg, po; format: functional
In short: (§6)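 Male Sprague-Dawley rats (7 weeks old) dosed orally 18 h before measurement, then anesthetized with sodium pentobarbital. Tail transected 2-3 mm from the tip; blood blotted with filter paper every 30 s until bleeding stopped or 30 min elapsed. Bleeding time given as mean ± SEM, n = 6, compared with a vehicle group by one-tailed Shirley-Williams' test.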

Rattus norvegicus [38] = assay: Effect on bleeding time in Sprague-Dawley rat at 1 mg/kg, po; format: functional; in short: as §6

Coagulation factor X, sequence (P00742 41-179 limits assumed): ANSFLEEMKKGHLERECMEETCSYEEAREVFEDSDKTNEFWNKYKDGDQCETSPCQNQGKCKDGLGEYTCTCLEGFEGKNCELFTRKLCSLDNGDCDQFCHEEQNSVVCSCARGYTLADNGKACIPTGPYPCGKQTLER
Coagulation factor X, sequence (P00742 235-488 limits assumed): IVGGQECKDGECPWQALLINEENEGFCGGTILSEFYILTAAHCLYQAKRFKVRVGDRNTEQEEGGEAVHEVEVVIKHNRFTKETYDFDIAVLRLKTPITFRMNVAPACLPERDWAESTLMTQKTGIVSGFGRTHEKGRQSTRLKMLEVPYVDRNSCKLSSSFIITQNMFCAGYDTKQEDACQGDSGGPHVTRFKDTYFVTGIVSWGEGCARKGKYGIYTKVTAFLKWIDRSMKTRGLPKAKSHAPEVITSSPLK

IC50 (Coagulation factor X): 160 nM
SMILES: CCc1nccn1C1CCN(C(=O)CCS(=O)(=O)c2ccc3cc(Cl)ccc3c2)CC1
Activity (Plasma [1]): 1 µM

IC50 (Coagulation factor X): 5.3 nM
pKa [2]: 5.4
inhibition at 10 µM (CYP3A4): 62%
logD (physchem): 2.5
SMILES: Cc1nc(C)n2c1CN(C1CCN(C(=O)CCS(=O)(=O)c3ccc4cc(Cl)ccc4c3)CC1)C2=O
Activity (Plasma [1]): 1.2 µM
Activity (Plasma [3]): 2.5 µM
Ratio (Plasma [4]): 2

pKa [2]: 5
inhibition at 10 µM (CYP3A4): 23%
Ki (Prothrombin): 6200 nM
Ki [5]: > 60000 nM
Ki (Plasminogen): > 60000 nM
Ki [6]: > 60000 nM
concentration at 5 min [7]: 291 ng/mL
AUC(0-t) at 24 h [8]: 245 ng·h/mL
MRT [9]: 0.7 h
Vd [10]: 0.888 L/kg
clearance [11]: 20.8 mL/min/kg
concentration at 5 min [12]: 612 ng/mL
AUC(0-t) at 24 h [13]: 565 ng·h/mL
MRT [14]: 1 h
Vd [15]: 0.556 L/kg
clearance [16]: 9.02 mL/min/kg
Cmax [17]: 145 ng/mL
Tmax [18]: 1.2 h
AUC(0-t) at 24 h [19]: 597 ng·h/mL
MRT [20]: 3.6 h
bioavailability [21]: 24%
Cmax [22]: 269 ng/mL
Tmax [23]: 2.3 h
AUC(0-t) at 24 h [24]: 2590 ng·h/mL
MRT [25]: 7 h
bioavailability [26]: 46%
Cmax [27]: 570 ng/mL
Tmax [28]: 0.3 h
MRT [29]: 1.5 h
AUC(0-t) at 24 h [30]: 417 ng·h/mL
Cmax [31]: 1200 ng/mL
Tmax [32]: 0.8 h
MRT [33]: 1.6 h
AUC(0-t) at 24 h [34]: 2120 ng·h/mL
logD (physchem): 2.3
SMILES: Cc1ncc2n1C(=O)N(C1CCN(C(=O)CCS(=O)(=O)c3ccc4cc(Cl)ccc4c3)CC1)C2
Activity (Plasma [1]): 1 µM
Activity (Plasma [3]): 2 µM
Time (Rattus norvegicus [35]): 490 s
Time (Rattus norvegicus [36]): 1040 s

IC50 (Coagulation factor X): 23 nM
pKa [2]: 8.2
inhibition at 10 µM (CYP3A4): 42%
logD (physchem): 2.2
SMILES: O=C(CCS(=O)(=O)c1ccc2cc(Cl)ccc2c1)N1CCC(c2cnc3n2CCCC3)CC1
Activity (Plasma [1]): 0.48 µM
Activity (Plasma [3]): 3 µM
Ratio (Plasma [4]): 1.1

IC50 (Coagulation factor X): 910 nM
SMILES: Cc1nccn1CC1CCN(C(=O)CCS(=O)(=O)c2ccc3cc(Cl)ccc3c2)CC1
Activity (Plasma [1]): 7.7 µM

SMILES: CC(=O)CC(c1ccccc1)c1c(O)c2ccccc2oc1=O (centres undefined) [WARFARIN]
Time (Rattus norvegicus [37]): 445 s
Time (Rattus norvegicus [38]): 1590 s
